The record followed here is the array DNA melting data of Ke et al. (doi:10.1101/2024.01.08.574731).

Series [1] can be described thus: folding enthalpy; higher = less favourable; fluorescence melt of hairpins on a sequencing array, two-state fit. The settings on record: sodium 0.088 M. In outline: (§1)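 Hairpins were imaged by Cy3 fluorescence on a sequenced MiSeq flow cell with annealed Cy3 and quencher oligos, in 50 mM Na-HEPES pH 8.0, 25 mM NaCl, in 2.5 °C steps up to 60 °C. Bootstrapped two-state fits of normalised signals gave melting temperature and folding enthalpy. Four replicates were combined by inverse variance, and fitted temperatures were raised by 9.35 °C to match UV melts.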

The nature of series [2]: melting temperature; fluorescence melt of hairpins on a sequencing array, two-state fit, raised by 9.35 °C to match UV melts. Conditions: sodium 0.088 M. In outline: as §1

For GCATCTGGAAACAGACGC ((.((((....)))).)), the folding enthalpy in series [1] is -33 kcal/mol. Also, the Tm in series [2] is 44.2 °C.
In the same order, the values of GGGCCCGGAAACGAGCCC ((((.((....)).)))) are -47.5 kcal/mol and 57.5 °C.
As for GAGCTCCGAAAGGACCTC (((.(((....))).))), the folding enthalpy in series [1] was -20.2 kcal/mol. Moreover, the Tm in series [2] came to 38.1 °C.
For GTTGCCGAAAGGCGGAAC ((((((....)))..))), in that order: -7.95 kcal/mol and 32.8 °C.
In the same order, the values of GATACCGGAAACGGTATC (((((((....))))))) are -34.2 kcal/mol and 65 °C.
Regarding GACACACCGAAAGGTGTC (((..(((....)))))), the folding enthalpy in series [1] was -8 kcal/mol. Further, the Tm in series [2] worked out at 37.3 °C.
For the sequence GGCTACGAAAGTAAAGCC ((((((....)))..))), in series [1], the folding enthalpy was -32.5 kcal/mol. In addition, the Tm in series [2] worked out at 50.5 °C.
In the same order, the values of GATCCTCGATAGGATC ((((((....)))))) are -29.4 kcal/mol and 50.2 °C.
Turning to GATATACCGAAAGGTATC (((..(((....)))))), the folding enthalpy in series [1] was -13.3 kcal/mol. Further, in series [2], the Tm was found to be 32.8 °C.
For GCGCGGGGAAACCCGCAC (.(((((....))))).), in that order: -8.32 kcal/mol and 53.9 °C.
In the same order, the values of GATCTGCGCACAGATC ((((((....)))))) are -38.3 kcal/mol and 52.8 °C.
In the same order, the values of GCGTCCTCACGC ((((....)))) are -24.3 kcal/mol and 50.9 °C.
As to GCATACGAAAGTATGTGC ((((((....)))..))), in series [1], the folding enthalpy was -23 kcal/mol. The Tm in series [2] was found to be 52.2 °C.
On to GATCCTCCAAAGGATC ((((((....)))))), for which the folding enthalpy in series [1] was -28.8 kcal/mol. For the same sequence, in series [2], the Tm was 50.4 °C.
As for GCGTGGGAACGC ((((....)))), in series [1], the folding enthalpy was -20.4 kcal/mol. For the same sequence, in series [2], the Tm came to 66.7 °C.
In the same order, the values of GGTACTGGAAACAATACC ((((.((....)).)))) are -12 kcal/mol and 26.7 °C.
For the sequence GGTCACGAAAGTGAACC ((((((....))).))), the folding enthalpy in series [1] is -27.2 kcal/mol. The Tm in series [2] was determined as 55.6 °C.
For GATCCCCTGGGGGATC ((((((....)))))), in that order: -36.4 kcal/mol and 66.6 °C.
Consider GCGGTCGACCGC ((((....)))), for which the folding enthalpy in series [1] is -38.5 kcal/mol. The Tm in series [2] was 67.7 °C.
In the case of GTTTCCGAAAGGATAAC ((((((....))).))), the folding enthalpy in series [1] is -19.8 kcal/mol. Further, the Tm in series [2] turned out to be 37.6 °C.
On to GGTTGCGGAAACGTGACC (((..((....))..))), for which, in series [1], the folding enthalpy is -32.2 kcal/mol. Moreover, the Tm in series [2] stood at 48.8 °C.
On to CTAACTGAAAAGTTAG ((((((....)))))), for which the folding enthalpy in series [1] is -23.3 kcal/mol. Moreover, the Tm in series [2] amounted to 45.9 °C.
With GCAGTCGAAAGACACTGC ((((((....)))..))), the folding enthalpy in series [1] was -18 kcal/mol. For the same sequence, the Tm in series [2] amounted to 43.5 °C.
For GCAAAGACGAAAGTCTGC (((..(((....)))))), the folding enthalpy in series [1] was -15.7 kcal/mol. Also, in series [2], the Tm is 50.2 °C.
Consider GCGACTTATCGC ((((....)))), for which the folding enthalpy in series [1] is -24.1 kcal/mol. In addition, the Tm in series [2] is 48.8 °C.
For GGCGTACGAAAGTAGCC (((.(((....)))))), in that order: -32.6 kcal/mol and 65.5 °C.
For GGGGCTCCGAAAGGACCC (((..(((....)))))), in that order: -35.3 kcal/mol and 56.9 °C.
Regarding GGGGGCGAAAGCCCACCC ((((((....)))..))), in series [1], the folding enthalpy is -10.1 kcal/mol. Besides, the Tm in series [2] was 57.3 °C.
In the same order, the values of GATCTTAGACAAGATC ((((((....)))))) are -30.2 kcal/mol and 37.3 °C.
Take CAGCTGAAAAGCTG (((((....))))): in series [1], the folding enthalpy was -25.4 kcal/mol. For the same sequence, the Tm in series [2] stood at 58.6 °C.
For GATCCCACAGGGATC ((((((...)))))), in that order: -33.1 kcal/mol and 67.1 °C.
In the same order, the values of GCACAGGGAAACCTGTAC (.(((((....))))).) are -12.6 kcal/mol and 40.3 °C.
In the same order, the values of GATCAACTATTTGATC ((((((....)))))) are -31.5 kcal/mol and 42.4 °C.
Consider GCCCTGCGAAAGCCTGGC (((..((....))..))), for which the folding enthalpy in series [1] is -16.2 kcal/mol. Moreover, the Tm in series [2] worked out at 45.5 °C.
In the case of GATCGCCCAGCGATC ((((((...)))))), the folding enthalpy in series [1] is -32.1 kcal/mol. Moreover, the Tm in series [2] came to 67.4 °C.
For GGCGGAGGAAACTCTGCC (((.(((....))).))), in that order: -51.1 kcal/mol and 57.1 °C.
As for GCTATCGAAAGATCTAGC ((((((....)))..))), the folding enthalpy in series [1] is -11.8 kcal/mol. For the same sequence, in series [2], the Tm worked out at 26.1 °C.
